Results reported in ChEMBL document CHEMBL4049410, “Novel benzimidazolyl tetrahydroprotoberberines: Design, synthesis, antimicrobial evaluation and multi-targeting exploration” (2017).
Converted amounts (≈) assume the structure as drawn.

How the values were obtained:
Shigella dysenteriae = experiment: Antibacterial activity against Shigella dysenteriae after 24 hrs by two-fold serial dilution assay; format: functional
Pseudomonas aeruginosa = experiment: Antibacterial activity against Pseudomonas aeruginosa after 24 hrs by two-fold serial dilution assay; format: functional
Outline: (§1)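 Twofold serial broth dilution following NCCLS guidance, with Chloromycin, Norfloxacin and Fluconazole as positive controls. MIC in μM is the lowest concentration giving complete inhibition of visible bacterial or fungal growth.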

Staphylococcus aureus [1] = experiment: Antibacterial activity against Staphylococcus aureus ATCC 25923 after 24 hrs by two-fold serial dilution assay; format: functional; outline: as §1
Escherichia coli [2] = experiment: Antibacterial activity against Escherichia coli JM109 after 24 hrs by two-fold serial dilution assay; format: functional; outline: as §1
Staphylococcus aureus [3] = experiment: Antibacterial activity against methicillin-resistant Staphylococcus aureus N315 after 24 hrs by two-fold serial dilution assay; format: functional
Salmonella typhi = experiment: Antibacterial activity against Bacillus typhi after 24 hrs by two-fold serial dilution assay; format: functional, Salmonella enterica subsp. enterica serovar Typhi
Micrococcus luteus = experiment: Antibacterial activity against Micrococcus luteus ATCC 4698 after 24 hrs by two-fold serial dilution assay; format: functional, NCTC 2665; outline: as §1
Saccharomyces cerevisiae = experiment: Antifungal activity against Saccharomyces cerevisiae after 24 hrs by two-fold serial dilution assay; format: functional; outline: as §1
Aspergillus flavus = experiment: Antifungal activity against Aspergillus flavus after 24 hrs by two-fold serial dilution assay; format: functional; outline: as §1
Bacillus subtilis = experiment: Antibacterial activity against Bacillus subtilis after 24 hrs by two-fold serial dilution assay; format: functional; outline: as §1
Cyberlindnera jadinii = experiment: Antifungal activity against Candida utilis after 24 hrs by two-fold serial dilution assay; format: functional; outline: as §1
Escherichia coli [4] = experiment: Antibacterial activity against Escherichia coli DH52 after 24 hrs by two-fold serial dilution assay; format: functional; outline: as §1
Pichia norvegensis = experiment: Antifungal activity against Candida mycoderma after 24 hrs by two-fold serial dilution assay; format: functional; outline: as §1
Candida albicans = experiment: Antifungal activity against Candida albicans ATCC 76615 after 24 hrs by two-fold serial dilution assay; format: functional; outline: as §1
Proteus vulgaris = experiment: Antibacterial activity against Bacillus proteus ATCC 13315 after 24 hrs by two-fold serial dilution assay; format: functional; outline: as §1
[5] = Shigella dysenteriae, 24 h, read-out: MIC
[6] = Pseudomonas aeruginosa, 24 h, read-out: MIC
[7] = Staphylococcus aureus, ATCC 25923, 24 h, read-out: MIC
[8] = Escherichia coli, JM109, 24 h, read-out: MIC
[9] = Staphylococcus aureus, N315, 24 h, read-out: MIC
[10] = Salmonella enterica, 24 h, read-out: MIC
[11] = Micrococcus luteus, NCTC 2665, 24 h, read-out: MIC
[12] = Saccharomyces cerevisiae, 24 h, read-out: MIC
[13] = Aspergillus flavus, 24 h, read-out: MIC
[14] = Bacillus subtilis, 24 h, read-out: MIC
[15] = Williopsis jadinii, 24 h, read-out: MIC
[16] = Escherichia coli, DH52, 24 h, read-out: MIC
[17] = Pichia norvegensis, 24 h, read-out: MIC
[18] = Candida albicans, ATCC 76615, 24 h, read-out: MIC
[19] = Proteus vulgaris, ATCC 13315, 24 h, read-out: MIC

Structure (SMILES)	MIC (Pseudomonas aeruginosa)	MIC (Escherichia coli [2])	MIC (Micrococcus luteus)	MIC (Aspergillus flavus)	MIC (Bacillus subtilis)	MIC (Cyberlindnera jadinii)	MIC (Escherichia coli [4])	MIC (Proteus vulgaris)	MIC (Shigella dysenteriae; [5])	MIC (Pseudomonas aeruginosa; [6])	MIC (Staphylococcus aureus [1]; [7])	MIC (Escherichia coli [2]; [8])	MIC (Staphylococcus aureus [3]; [9])	MIC (Micrococcus luteus; [11])	MIC (Saccharomyces cerevisiae; [12])	MIC (Bacillus subtilis; [14])	MIC (Escherichia coli [4]; [16])	MIC (Pichia norvegensis; [17])	MIC (Candida albicans; [18])	MIC (Proteus vulgaris; [19])	further results
COc1cc(-c2nc3ccccc3n2Cc2ccc(Cl)cc2)c2c(c1O)CN1CCc3cc4c(cc3C1C2)OCO4 (stereo unspecified)	23.6 µM (≈ 13.4 µg/mL)	37.7 µM (≈ 21.3 µg/mL)	28.3 µM (≈ 16 µg/mL)	14.1 µM (≈ 7.98 µg/mL)	11.8 µM (≈ 6.68 µg/mL)	11.8 µM (≈ 6.68 µg/mL)	56.5 µM (≈ 32 µg/mL)	11.8 µM (≈ 6.68 µg/mL)													MIC (Shigella dysenteriae): 18.9 µM (≈ 10.7 µg/mL); MIC (Staphylococcus aureus [1]): 9.4 µM (≈ 5.32 µg/mL); MIC (Staphylococcus aureus [3]): 18.9 µM (≈ 10.7 µg/mL); MIC (Salmonella typhi): 9.4 µM (≈ 5.32 µg/mL); MIC (Saccharomyces cerevisiae): 14.1 µM (≈ 7.98 µg/mL); MIC (Pichia norvegensis): 14.1 µM (≈ 7.98 µg/mL); MIC (Candida albicans): 23.6 µM (≈ 13.4 µg/mL)
CCn1c(-c2cc(OC)c(O)c3c2CC2c4cc5c(cc4CCN2C3)OCO5)nc2ccccc21 (stereo unspecified)									136 µM (≈ 64 µg/mL)	68.2 µM (≈ 32 µg/mL)	28.4 µM (≈ 13.3 µg/mL)	28.4 µM (≈ 13.3 µg/mL)	14.2 µM (≈ 6.67 µg/mL)	28.4 µM (≈ 13.3 µg/mL)	22.7 µM (≈ 10.7 µg/mL)	34.1 µM (≈ 16 µg/mL)	136 µM (≈ 64 µg/mL)	56.8 µM (≈ 26.7 µg/mL)	17 µM (≈ 7.98 µg/mL)	56.8 µM (≈ 26.7 µg/mL)	MIC (Salmonella typhi; [10]): 14.2 µM (≈ 6.67 µg/mL); MIC (Aspergillus flavus; [13]): 56.8 µM (≈ 26.7 µg/mL); MIC (Cyberlindnera jadinii; [15]): 34.1 µM (≈ 16 µg/mL)
COc1cc(C=O)c2c(c1O)CN1CCc3cc4c(cc3C1C2)OCO4 (stereo unspecified)									121 µM (≈ 42.7 µg/mL)	302 µM (≈ 107 µg/mL)	724 µM (≈ 256 µg/mL)	242 µM (≈ 85.3 µg/mL)	302 µM (≈ 107 µg/mL)	302 µM (≈ 107 µg/mL)	362 µM (≈ 128 µg/mL)	483 µM (≈ 171 µg/mL)	242 µM (≈ 85.3 µg/mL)	242 µM (≈ 85.3 µg/mL)	151 µM (≈ 53.3 µg/mL)	483 µM (≈ 171 µg/mL)	MIC (Salmonella typhi; [10]): 302 µM (≈ 107 µg/mL); MIC (Aspergillus flavus; [13]): 151 µM (≈ 53.3 µg/mL); MIC (Cyberlindnera jadinii; [15]): 302 µM (≈ 107 µg/mL)
COc1cc(-c2nc3ccccc3n2Cc2ccc(Cl)cc2)c2c(c1O)CN1CCc3cc4c(cc3C1C2)OCO4.Cl (stereo unspecified)	535.9 µM	535.9 µM	535.9 µM	669.8 µM	134 µM	535.9 µM	669.8 µM	535.9 µM													MIC (Staphylococcus aureus [1]): 267.9 µM; MIC (Salmonella typhi): 201 µM; MIC (Saccharomyces cerevisiae): 803.8 µM; MIC (Pichia norvegensis): 267.9 µM; MIC (Candida albicans): 401.9 µM
O=C(N[C@H](CO)[C@H](O)c1ccc([N+](=O)[O-])cc1)C(Cl)Cl [CHLORAMPHENICOL]									99 µM (≈ 32 µg/mL)	99 µM (≈ 32 µg/mL)	41.3 µM (≈ 13.3 µg/mL)	82.5 µM (≈ 26.7 µg/mL)	41.3 µM (≈ 13.3 µg/mL)	20.7 µM (≈ 6.69 µg/mL)		82.5 µM (≈ 26.7 µg/mL)	66 µM (≈ 21.3 µg/mL)			99 µM (≈ 32 µg/mL)	MIC (Salmonella typhi; [10]): 82.5 µM (≈ 26.7 µg/mL)
COc1cc(-c2nc3ccccc3n2CCCCCCn2c3ccccc3c3ccccc32)c2c(c1O)CN1CCc3cc4c(cc3C1C2)OCO4 (stereo unspecified)			741.1 µM (≈ 512 µg/mL)	617.6 µM (≈ 427 µg/mL)			617.6 µM (≈ 427 µg/mL)	617.6 µM (≈ 427 µg/mL)		741 µM (≈ 512 µg/mL)		618 µM (≈ 427 µg/mL)	618 µM (≈ 427 µg/mL)		741 µM (≈ 512 µg/mL)	741 µM (≈ 512 µg/mL)		618 µM (≈ 427 µg/mL)	247 µM (≈ 171 µg/mL)		MIC (Cyberlindnera jadinii; [15]): 618 µM (≈ 427 µg/mL)
CCn1cc(C(=O)O)c(=O)c2cc(F)c(N3CCNCC3)cc21 [NORFLOXACIN]									5.3 µM (≈ 1.69 µg/mL)	41.8 µM (≈ 13.3 µg/mL)	1.1 µM (≈ 0.351 µg/mL)	50.1 µM (≈ 16 µg/mL)	25.1 µM (≈ 8.02 µg/mL)	4.2 µM (≈ 1.34 µg/mL)		3.1 µM (≈ 0.99 µg/mL)	50.1 µM (≈ 16 µg/mL)			12.5 µM (≈ 3.99 µg/mL)	MIC (Salmonella typhi; [10]): 10.4 µM (≈ 3.32 µg/mL)
COc1cc(-c2nc3ccccc3n2Cc2ccccc2F)c2c(c1O)CN1CCc3cc4c(cc3C1C2)OCO4.Cl (stereo unspecified)	67 µM	20.9 µM	20.9 µM	803.8 µM	33.5 µM	12.6 µM	20.9 µM	20.9 µM													MIC (Shigella dysenteriae): 50.2 µM; MIC (Salmonella typhi): 6.3 µM; MIC (Saccharomyces cerevisiae): 83.8 µM; MIC (Pichia norvegensis): 10.5 µM; MIC (Candida albicans): 20.9 µM
COc1cc(-c2nc3ccccc3n2Cc2ccccc2F)c2c(c1O)CN1CCc3cc4c(cc3C1C2)OCO4 (stereo unspecified)				24.3 µM (≈ 13.4 µg/mL)					48.5 µM (≈ 26.7 µg/mL)	58.2 µM (≈ 32 µg/mL)		29.1 µM (≈ 16 µg/mL)	24.3 µM (≈ 13.4 µg/mL)	29.1 µM (≈ 16 µg/mL)	58.2 µM (≈ 32 µg/mL)	48.5 µM (≈ 26.7 µg/mL)	38.8 µM (≈ 21.3 µg/mL)	19.4 µM (≈ 10.7 µg/mL)	24.3 µM (≈ 13.4 µg/mL)	38.8 µM (≈ 21.3 µg/mL)	MIC (Staphylococcus aureus [1]): 58.2 µM (≈ 32 µg/mL); MIC (Cyberlindnera jadinii; [15]): 9.7 µM (≈ 5.33 µg/mL)
COc1cc(-c2nc3ccccc3n2Cc2cccc(F)c2)c2c(c1O)CN1CCc3cc4c(cc3C1C2)OCO4 (stereo unspecified)	48.5 µM (≈ 26.7 µg/mL)	29.1 µM (≈ 16 µg/mL)	19.4 µM (≈ 10.7 µg/mL)	24.3 µM (≈ 13.4 µg/mL)	19.4 µM (≈ 10.7 µg/mL)	48.5 µM (≈ 26.7 µg/mL)	38.8 µM (≈ 21.3 µg/mL)	38.8 µM (≈ 21.3 µg/mL)	116 µM (≈ 64 µg/mL)		48.5 µM (≈ 26.7 µg/mL)				24.3 µM (≈ 13.4 µg/mL)			48.5 µM (≈ 26.7 µg/mL)	48.5 µM (≈ 26.7 µg/mL)		MIC (Staphylococcus aureus [3]): 12.2 µM (≈ 6.71 µg/mL)
